From ChEMBL document CHEMBL1136610, “Dehydrophenylalanine derivatives as VLA-4 integrin antagonists” (Bioorg Med Chem Lett, 2003)

How the values were obtained:
[1] = molecular target: T1, Integrin alpha-4/beta-1 (Homo sapiens, UniProt P05556+P13612); experiment: Inhibition of VLA-4 to VCAM-1 binding in Jurkat cell adhesion assay; assay type: cell-based
Method in brief: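 Jurkat cells expressing VLA-4 incubated 30 min at 37 °C with test compounds on human 2-domain VCAM-1-Fc, which was immobilised on the plate via anti-human Fc. Plates washed and adherent cells stained with Rose Bengal. Reported as IC50.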

[2] = molecular target: T1, Integrin alpha-4/beta-1; experiment: Inhibition of VLA-4 to VCAM-1 binding; assay type: protein-complex assay
Method in brief: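 Test compounds titrated into a solution of 2-domain VCAM-Fc-Ig, then added to assay wells. Buffer: TBS with 1% BSA, 1 mM MnCl2 and 0.1% Tween. Incubated 2 h at room temperature, then washed. Bound VCAM detected with peroxidase-coupled anti-human Fc. Reported as IC50.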

[3] = species: Rattus norvegicus; experiment: Clearance rate constant using isolated perfused rat liver (IPRL) assay; assay type: ADME

T1 sequence (P05556 whole entry): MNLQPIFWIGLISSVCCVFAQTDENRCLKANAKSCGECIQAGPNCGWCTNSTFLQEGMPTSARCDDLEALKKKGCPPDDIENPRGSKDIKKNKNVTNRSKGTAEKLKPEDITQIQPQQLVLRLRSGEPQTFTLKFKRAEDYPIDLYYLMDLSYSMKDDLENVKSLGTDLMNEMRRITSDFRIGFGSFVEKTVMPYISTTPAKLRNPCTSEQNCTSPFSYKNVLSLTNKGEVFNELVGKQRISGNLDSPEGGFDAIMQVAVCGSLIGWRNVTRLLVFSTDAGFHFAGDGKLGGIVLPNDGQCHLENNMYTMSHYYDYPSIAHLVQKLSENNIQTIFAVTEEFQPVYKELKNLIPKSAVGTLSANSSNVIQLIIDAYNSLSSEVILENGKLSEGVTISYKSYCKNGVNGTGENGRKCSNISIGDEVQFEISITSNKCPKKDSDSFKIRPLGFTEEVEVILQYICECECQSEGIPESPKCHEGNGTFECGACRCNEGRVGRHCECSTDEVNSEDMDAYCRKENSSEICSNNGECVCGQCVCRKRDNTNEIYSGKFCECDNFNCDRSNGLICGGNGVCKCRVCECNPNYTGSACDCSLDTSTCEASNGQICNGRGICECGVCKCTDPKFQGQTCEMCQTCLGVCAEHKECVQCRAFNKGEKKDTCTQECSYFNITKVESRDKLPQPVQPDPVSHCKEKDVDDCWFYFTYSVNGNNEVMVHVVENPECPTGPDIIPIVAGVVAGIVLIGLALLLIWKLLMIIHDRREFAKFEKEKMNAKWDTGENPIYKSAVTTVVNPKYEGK
T1 sequence (P13612 whole entry): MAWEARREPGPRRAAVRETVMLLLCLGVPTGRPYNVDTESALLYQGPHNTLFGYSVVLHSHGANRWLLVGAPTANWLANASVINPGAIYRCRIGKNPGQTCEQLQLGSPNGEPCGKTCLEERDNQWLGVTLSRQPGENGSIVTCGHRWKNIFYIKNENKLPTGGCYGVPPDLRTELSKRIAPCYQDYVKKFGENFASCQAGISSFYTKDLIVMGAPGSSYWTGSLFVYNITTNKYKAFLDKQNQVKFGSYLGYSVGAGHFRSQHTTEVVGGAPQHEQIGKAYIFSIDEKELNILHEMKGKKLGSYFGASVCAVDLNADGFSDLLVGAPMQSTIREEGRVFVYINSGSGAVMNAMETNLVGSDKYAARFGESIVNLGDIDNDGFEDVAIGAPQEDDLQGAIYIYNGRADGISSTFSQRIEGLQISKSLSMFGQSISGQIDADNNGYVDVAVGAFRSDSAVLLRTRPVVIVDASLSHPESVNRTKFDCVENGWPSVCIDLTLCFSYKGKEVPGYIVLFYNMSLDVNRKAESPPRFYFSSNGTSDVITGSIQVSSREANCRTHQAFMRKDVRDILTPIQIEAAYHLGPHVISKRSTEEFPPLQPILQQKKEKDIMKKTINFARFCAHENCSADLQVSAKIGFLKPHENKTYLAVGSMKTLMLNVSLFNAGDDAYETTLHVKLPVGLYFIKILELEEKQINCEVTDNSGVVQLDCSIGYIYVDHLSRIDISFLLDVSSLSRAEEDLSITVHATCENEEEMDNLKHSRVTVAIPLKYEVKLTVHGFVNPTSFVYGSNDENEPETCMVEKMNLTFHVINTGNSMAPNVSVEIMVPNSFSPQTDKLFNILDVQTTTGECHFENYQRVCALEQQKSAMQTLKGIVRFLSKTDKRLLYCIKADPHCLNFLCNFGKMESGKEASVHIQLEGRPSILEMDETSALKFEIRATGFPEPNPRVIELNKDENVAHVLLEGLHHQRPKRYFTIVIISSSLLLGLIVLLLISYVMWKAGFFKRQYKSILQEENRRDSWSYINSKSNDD

| Compound | IC50 [1] [nM] | IC50 [2] [nM] | k [3] [h⁻¹] |
| --- | --- | --- | --- |
| CC(C)(C)C(=O)N/C(=C\c1ccc(NC(=O)c2c(Cl)cccc2Cl)cc1)C(=O)O | 3700 | 50 | 4.8 |
| O=C(O)/C(=C\c1ccc(NC(=O)c2c(Cl)cncc2Cl)cc1)NC(=O)c1cccnc1Cl | 8500 | 66 | 1.5 |
| CC(=O)N1CSC[C@@H]1C(=O)N/C(=C/c1ccc(NC(=O)c2c(Cl)cccc2Cl)cc1)C(=O)O | 29000 | 400 | 0.7 |
| CC(=O)N1CSC[C@H]1C(=O)N/C(=C/c1ccc(OCc2ccccc2)cc1)C(=O)O | 20000 | 1500 | 0.6 |
| CC(=O)N1CSC[C@@H]1C(=O)N/C(=C\c1ccc(OCc2c(Cl)cccc2Cl)cc1)C(=O)O | 5000 | 2800 | 4.1 |
| CC(=O)N1CSCC1C(=O)N/C(=C/c1ccc(OCc2c(Cl)cccc2Cl)cc1)C(=O)O (stereo not drawn) | 83000 | 7400 | 0.4 |
| O=C(O)/C(=C/c1ccc(OCc2c(Cl)cncc2Cl)cc1)NC(=O)c1cccnc1Cl | 14000 | 140 |  |
| CC(=O)N1CSC[C@H]1C(=O)N/C(=C\c1ccc(OCc2ccccc2)cc1)C(=O)O | 71000 | 2200 | 3.8 |
| O=C(O)/C(=C/c1ccc(OCc2c(Cl)cccc2Cl)cc1)NC(=O)c1cccnc1Cl | 7100 | 220 | 3.7 |
| CC(C)(C)C(=O)N/C(=C/c1ccc(NC(=O)c2c(Cl)cccc2Cl)cc1)C(=O)O | 80000 | 2700 |  |

Now those with a lower IC50 [1], led by results:

| IC50 [1] [nM] | IC50 [2] [nM] | k [3] [h⁻¹] | Compound |
| --- | --- | --- | --- |
| 410 | 55 | 5.3 | O=C(O)C1=Cc2ccc(NC(=O)c3c(Cl)cncc3Cl)cc2NC(c2cccnc2Cl)=N1 |
| 200 | 60 | 1.2 | CC(=O)N1CSC[C@@H]1C(=O)N/C(=C/c1ccc(NC(=O)c2c(Cl)cncc2Cl)cc1)C(=O)O |
| 70 | 1.4 | 3.9 | O=C(O)/C(=C/c1ccc(NC(=O)c2c(Cl)cncc2Cl)cc1)NC(=O)c1cccnc1Cl |
| 140 | 5 | 3.9 | CC(=O)N1CSC[C@@H]1C(=O)N/C(=C\c1ccc(NC(=O)c2c(Cl)cccc2Cl)cc1)C(=O)O |
| 25 | 2 | 4.4 | CC(=O)N1CSC[C@@H]1C(=O)N/C(=C\c1ccc(NC(=O)c2c(Cl)cncc2Cl)cc1)C(=O)O |
